According to ChEMBL document CHEMBL1255555, “Parallel synthesis and anti-inflammatory activity of cyclic peptides cyclosquamosin D and Met-cherimolacyclopeptide B and their analogs” (2010):
Active and inactive are the calls of the source. The calls are words filed in the database; no cut-off is given here. Residues, ends and D or L forms follow the SMILES beside them.

Experiments:
[1] = test system: J774.A1; experiment: Antiinflammatory activity in mouse J774A1 cells assessed as inhibition of LPS-stimulated TNFalpha stimulation after 4 hrs by ELISA; assay type: functional, cell-based
In short: (§1)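 Murine macrophage J774A.1 cells in RPMI1640 with 10% heat-inactivated FBS, glutamine, pyruvate, nonessential amino acids, HEPES and 2-mercaptoethanol. Peptides, dissolved in DMSO, added for 1 h at 37 °C before LPS (0.1 µg/mL) for a further 4 or 6 h. IL-6 or TNF-α in supernatant measured by sandwich ELISA: biotinylated detection antibody, avidin-HRP, ABTS substrate, OD 405 nm.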

[2] = test system: J774.A1; experiment: Antiinflammatory activity in mouse J774A1 cells assessed as inhibition of LPS-stimulated IL6 stimulation after 4 hrs by ELISA; assay type: functional; in short: as §1

Row | Compound | Activity [1] | Activity [2] | Activity ([2]; record 2) [%]
1 | CC[C@@H](C)[C@@H]1NC(=O)[C@@H]2CCCN2C(=O)[C@H](CC(C)C)NC(=O)[C@H](C)NC(=O)CNC(=O)[C@H]([C@@H](C)O)NC(=O)[C@H](CCC(N)=O)NC(=O)[C@@H]2CCCN2C1=O | Active | Active | –
2 | CC(C)C[C@@H]1NC(=O)[C@H](C(C)C)NC(=O)CNC(=O)[C@H](C)NC(=O)[C@@H]2CCCN2C(=O)[C@H](Cc2ccc(O)cc2)NC(=O)[C@H](Cc2ccc(O)cc2)NC(=O)[C@H](CO)NC1=O (cyclo(AGVLSYYP)) | Active | Active | –
3 | CC[C@H](C)[C@@H]1NC(=O)[C@@H]2CCCN2C(=O)[C@H](CC(C)C)NC(=O)[C@H](CCSC)NC(=O)[C@H](C)NC(=O)[C@H]([C@@H](C)O)NC(=O)[C@H](CCC(N)=O)NC(=O)[C@@H]2CCCN2C1=O (cyclo(AMLPIPQT)) | Active | Active | –
4 | CC(C)C[C@@H]1NC(=O)[C@H](C(C)C)NC(=O)[C@H](C)NC(=O)CNC(=O)[C@@H]2CCCN2C(=O)[C@H](Cc2ccc(O)cc2)NC(=O)[C@H](Cc2ccc(O)cc2)NC(=O)[C@H](CO)NC1=O (cyclo(AVLSYYPG)) | – | Active | –
5 | COc1ccc(C[C@@H]2NC(=O)[C@H](Cc3ccc(O)cc3)NC(=O)[C@H](CO)NC(=O)[C@H](CC(C)C)NC(=O)[C@H](C(C)C)NC(=O)CNC(=O)CNC(=O)[C@@H]3CCCN3C2=O)cc1 (cyclo(GGVLSYY(Me)P)) | inactive | Active | 25
